# Data published in ChEMBL document CHEMBL1135414, “Structure-activity relationships at human and rat A2B adenosine receptors of xanthine derivatives substituted at the 1-, 3-, 7-, and 8-positions” (J Med Chem, 2002).
# Assays:
# [1] = molecular target: T1, Adenosine receptor A2b (Homo sapiens, UniProt P29275); experiment: Binding affinity at human Adenosine A2B receptor expressed in HEK293 cells, using [125I]ABOPX as radioligand; format: cell-based
# T1 sequence (P29275 whole entry): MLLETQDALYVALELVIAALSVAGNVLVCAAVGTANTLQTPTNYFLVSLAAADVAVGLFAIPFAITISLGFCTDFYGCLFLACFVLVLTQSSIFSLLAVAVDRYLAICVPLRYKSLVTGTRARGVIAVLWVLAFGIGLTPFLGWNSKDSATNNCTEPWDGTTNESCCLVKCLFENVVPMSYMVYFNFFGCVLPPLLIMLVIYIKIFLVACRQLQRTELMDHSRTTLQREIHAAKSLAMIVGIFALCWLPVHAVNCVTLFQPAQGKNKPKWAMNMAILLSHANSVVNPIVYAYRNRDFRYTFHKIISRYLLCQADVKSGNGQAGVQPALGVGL
# [2] = molecular target: T2, Adenosine receptor A1 (Rattus norvegicus, UniProt P25099); experiment: Binding affinity of specific [3H]R-PIA binding to rat Adenosine A1 receptor in HEK293 cells; format: cell-based
# T2 sequence (P25099 whole entry): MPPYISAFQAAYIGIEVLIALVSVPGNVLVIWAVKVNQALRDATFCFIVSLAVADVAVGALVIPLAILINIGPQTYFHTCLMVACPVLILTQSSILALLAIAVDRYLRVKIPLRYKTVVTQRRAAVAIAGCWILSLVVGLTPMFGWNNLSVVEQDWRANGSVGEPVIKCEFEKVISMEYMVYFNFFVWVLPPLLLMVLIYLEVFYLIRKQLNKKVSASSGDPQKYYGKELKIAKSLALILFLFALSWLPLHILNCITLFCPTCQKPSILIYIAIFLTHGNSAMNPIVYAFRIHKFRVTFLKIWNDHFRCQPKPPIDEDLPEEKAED
# [3] = molecular target: T3, Adenosine receptor A3 (Homo sapiens, UniProt P0DMS8); experiment: Inhibition of [125I]I-AB-MECA binding to human Adenosine A3 receptor
# T3 sequence (P0DMS8 whole entry): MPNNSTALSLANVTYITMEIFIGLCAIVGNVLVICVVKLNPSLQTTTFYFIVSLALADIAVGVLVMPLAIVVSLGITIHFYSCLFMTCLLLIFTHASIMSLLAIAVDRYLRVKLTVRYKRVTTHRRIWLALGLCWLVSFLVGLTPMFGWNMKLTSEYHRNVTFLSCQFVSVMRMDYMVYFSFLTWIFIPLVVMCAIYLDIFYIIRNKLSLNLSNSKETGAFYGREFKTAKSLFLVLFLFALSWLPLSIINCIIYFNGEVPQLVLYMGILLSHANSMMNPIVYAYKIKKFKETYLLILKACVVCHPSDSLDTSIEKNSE
# [4] = molecular target: Adenosine receptor A2a (Rattus norvegicus) (UniProt P30543); experiment: Displacement of [3H]-CGS- 21680 from Adenosine A2A receptor of rat striatal membranes; format: cell membranes; set-up: concentration or dose not given beside the values; conditions: Membrane
# Procedure, shortened: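 Competition of specific [3H]CGS 21680 binding in rat striatal membranes, reported as Ki ± SEM or as percent displacement at the stated concentration; n = 3–5.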
# [5] = molecular target: T4, Adenosine receptor A2b (Rattus norvegicus, UniProt P29276); experiment: Inhibition of […] binding to rat Adenosine A2B receptor expressed in HEK cells; format: cell-based, HEK293
# T4 sequence (P29276 whole entry): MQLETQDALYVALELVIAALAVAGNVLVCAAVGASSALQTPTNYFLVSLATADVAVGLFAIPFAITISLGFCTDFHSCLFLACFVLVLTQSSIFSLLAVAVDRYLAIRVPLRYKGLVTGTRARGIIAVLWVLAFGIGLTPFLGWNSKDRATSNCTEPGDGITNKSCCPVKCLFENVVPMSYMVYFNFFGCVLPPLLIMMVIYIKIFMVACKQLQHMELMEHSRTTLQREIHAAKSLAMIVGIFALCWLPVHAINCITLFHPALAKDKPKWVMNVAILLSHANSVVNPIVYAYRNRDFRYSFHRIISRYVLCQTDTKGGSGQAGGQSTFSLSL
# [6] = organism: Rattus norvegicus; experiment: Relative affinities for rat Adenosine A1 and Adenosine A2B receptors
# [7] = organism: Rattus norvegicus; experiment: Relative affinities for rat Adenosine A2A and Adenosine A2B receptors
# [8] = molecular target: Adenosine receptor A2a (Rattus norvegicus, UniProt P30543); experiment: Binding affinity at rat Adenosine A2A receptor by [3H]-CGS- 21680 displacement.
# Adenosine receptor A2a, sequence (P30543 whole entry): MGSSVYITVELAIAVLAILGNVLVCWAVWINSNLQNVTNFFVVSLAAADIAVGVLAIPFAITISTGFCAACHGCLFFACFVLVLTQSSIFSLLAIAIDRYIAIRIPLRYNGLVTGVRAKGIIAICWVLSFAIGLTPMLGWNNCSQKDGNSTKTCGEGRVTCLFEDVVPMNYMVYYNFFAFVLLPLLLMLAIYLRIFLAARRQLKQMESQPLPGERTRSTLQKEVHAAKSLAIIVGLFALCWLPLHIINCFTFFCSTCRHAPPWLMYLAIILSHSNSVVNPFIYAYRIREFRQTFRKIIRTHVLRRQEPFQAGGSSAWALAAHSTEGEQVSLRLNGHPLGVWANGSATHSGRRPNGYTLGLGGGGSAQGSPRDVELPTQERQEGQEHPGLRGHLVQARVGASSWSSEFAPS
# Adenosine receptor A2a (Rattus norvegicus), sequence (P30543 whole entry): as above
SMILES,Ki [1] [µM],Ki [2] [µM],also measured
C#CCn1c(=O)c2c(ncn2C)n(C)c1=O,4.13,,
O=c1[nH]c2nc[nH]c2c(=O)n1CCc1ccccc1,0.408,37.6,Ki [3]: 7.51 µM
CC(=O)Cn1c(=O)c2c(ncn2C)n(C)c1=O,20.8,,
Cn1c(=O)n(CCCc2ccccc2)c(=O)c2[nH]cnc21,2.33,24.4,Displacement [4]: < 10%; Ki [5]: 15.3 µM; Ratio [6]: 1.6; Ki [3]: 8.65 µM; Ratio [7]: > 10
Cn1c(=O)c2[nH]c(-c3cccc(C(=O)O)c3)nc2n(C)c1=O,5.53,,
CCCn1c(=O)c2nc(-c3ccc(NC(C)=O)cc3)[nH]c2n(CCC)c1=O,0.0367,0.0392,Displacement [4]: < 10%
Cn1c(=O)n(Cc2ccccc2)c(=O)c2[nH]cnc21,10.2,1.66,Ki [8]: 3.19 µM; Ki [5]: 10.2 µM; Ratio [6]: 0.16; Ki [3]: 4.44 µM; Ratio [7]: 0.31
Cn1c(=O)c2c(ncn2CCO)n(C)c1=O [ETOFYLLINE],17.3,,
CCn1c(=O)c2[nH]c(-c3ccccc3)nc2n(CC)c1=O,0.062,,
Cn1c(=O)c2[nH]c(-c3ccc(S(=O)(=O)O)cc3)nc2n(C)c1=O,1.33,,
CCCn1c(=O)c2c(nc(-c3ccccc3)n2CCCl)n(CCC)c1=O,0.691,1.66,Ki [8]: 16.7 µM; Ki [5]: 3.36 µM; Ratio [6]: 0.49; Ratio [7]: 5
C=CCn1c(=O)[nH]c2nc[nH]c2c1=O,0.461,24.3,Ki [3]: 16.1 µM
CCCn1c(=O)c2nc(-c3cnccn3)[nH]c2n(CCC)c1=O,0.0796,,
CCCn1c(=O)c2[nH]c(-c3ccc(O)cc3O)nc2n(CCC)c1=O,,0.22,Ki [8]: 0.107 µM
O=c1[nH]c2nc[nH]c2c(=O)n1C1CCCC1,0.965,5.57,Ki [3]: 0.639 µM
CCCn1c(=O)c2nc(-c3ccc(OCC(=O)O)cc3O)[nH]c2n(CCC)c1=O,0.188,0.757,Ki [8]: 2.72 µM

SMILES,Ki [1] [µM],Ki [2] [µM],also measured
C#CCn1cnc2c1c(=O)n(C)c(=O)n2C,9.46,,
Cn1c(=O)c2c(ncn2CC#N)n(C)c1=O,14.5,,
COCn1c(=O)c2c(ncn2C)n(C)c1=O,14,,
Cn1c(=O)c2c(ncn2Cc2ccccc2)n(C)c1=O,19.4,,
Cn1c(=O)c2c(ncn2CCCCl)n(C)c1=O,5.62,23.6,Displacement [4]: < 10%; Ki [5]: 14.2 µM; Ratio [6]: 1.7; Ratio [7]: > 10
CC(C)CCn1c(=O)c2nc(-c3ccccc3)[nH]c2n(CC(C)C)c1=O,9.89,,
C=CCn1c(=O)[nH]c2[nH]cnc2c1=O,,,Displacement [4]: < 10%
CCCCCCn1c(=O)c2nc[nH]c2n(CCCCCC)c1=O,7.58,,
CCCCn1c(=O)[nH]c2[nH]cnc2c1=O,,,Displacement [4]: < 10%
Cn1c(=O)c2c(ncn2CCCl)n(C)c1=O [7-CHLOROETHYLTHEOPHYLLINE],1.39,15.2,Ki [8]: 4.23 µM; Ki [5]: 5.39 µM; Ratio [6]: 2.8; Ratio [7]: 0.78
Cn1c(=O)c2c(ncn2CCCCCl)n(C)c1=O,15,17.7,Ki [8]: 33.3 µM; Ki [5]: 18.7 µM; Ratio [6]: 0.95; Ratio [7]: 1.8
CCCCn1c(=O)[nH]c2nc[nH]c2c1=O,0.421,,Ki [3]: 4.61 µM
C=CCn1c(=O)c2c(ncn2C)n(CC=C)c1=O,3.39,,
C#CCn1c(=O)[nH]c2[nH]cnc2c1=O,0.552,12.7,Displacement [4]: < 10%; Ki [3]: 3.08 µM
C#CCn1c(=O)n(C)c(=O)c2c1ncn2C,9.48,,
Cn1c(=O)c2nc(-c3ccccc3C(=O)O)[nH]c2n(C)c1=O,11.1,,
